Source: ChEMBL document CHEMBL1148594, “Novel 4-oxo-1,4-dihydroquinoline-3-carboxamide derivatives as new CB2 cannabinoid receptors agonists: synthesis, pharmacological properties and molecular modeling” (J Med Chem, 2006)

Experiments:
[1] = molecular target: T1, Cannabinoid receptor 1 (Homo sapiens, UniProt P21554); assay: Displacement of [3H]SR-141716A from human CB1 receptor at 10 uM
Procedure, shortened: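 Single-concentration screen at 10 µM on membranes of CHO cells stably expressing human CB1 (40 µg) against 1 nM [3H]-SR-141716A, 1 h at 30 °C, pH 7.4 Tris/MgCl2/EDTA/0.5% BSA. HU-210 10 µM for nonspecific binding. Reported as percent displacement. At least four experiments in duplicate.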

[2] = molecular target: T2, Cannabinoid receptor 2 (Homo sapiens, UniProt P34972); assay: Displacement of [3H]CP-55940 from human CB2 receptor at 10 uM
Procedure, shortened: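 Single-concentration screen at 10 µM on CHO-hCB2 membranes (40 µg) against 1 nM [3H]-CP-55,940, 1 h at 30 °C, pH 7.4 Tris/MgCl2/EDTA/0.5% BSA. HU-210 10 µM defines nonspecific binding. Filtered, counted, reported as percent specific radioligand displacement. At least four experiments in duplicate, mean ± SEM.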

[3] = molecular target: T2, Cannabinoid receptor 2; assay: Displacement of [3H]CP-55940 from human CB2 receptor
[4] = molecular target: T1, Cannabinoid receptor 1
[5] = molecular target: Cannabinoid receptor (Homo sapiens) (UniProt P34972+P21554); assay: Selectivity ratio of human CB2 receptor versus human CB1 receptor in human; assay type: protein assay
Procedure, shortened: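 Ratio of Ki values from [3H]-SR-141716A (hCB1) and [3H]-CP-55,940 (hCB2) competition binding on CHO cell membranes. Ki from IC50 by Cheng-Prusoff, given only when Ki was obtained at both receptors.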

[6] = molecular target: T2, Cannabinoid receptor 2; assay: Effect on human CB2 receptor stimulation by [35S]GTP-gamma-S binding at 10 uM (basal value set at 100%); assay type: functional
Procedure, shortened: (§1)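 CHO-hCB2 membranes (40 µg) at 30 °C for 1 h in pH 7.4 Tris/MgCl2/EDTA/100 mM NaCl/0.1% BSA with 20 µM GDP. Started by 0.05 nM [35S]-GTPγS (final). Nonspecific binding with 100 µM Gpp(NH)p. Stopped with ice-cold buffer, filtered on GF/B, counted. EC50 by nonlinear regression. Single-point tests at 10 µM, three experiments in duplicate, one-way ANOVA with Dunnett test.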

[7] = molecular target: T2, Cannabinoid receptor 2; assay: Effect on [35S]GTP-gamma-S binding to human CB2 receptor; assay type: functional; procedure, shortened: as §1

T2 sequence (P34972 whole entry): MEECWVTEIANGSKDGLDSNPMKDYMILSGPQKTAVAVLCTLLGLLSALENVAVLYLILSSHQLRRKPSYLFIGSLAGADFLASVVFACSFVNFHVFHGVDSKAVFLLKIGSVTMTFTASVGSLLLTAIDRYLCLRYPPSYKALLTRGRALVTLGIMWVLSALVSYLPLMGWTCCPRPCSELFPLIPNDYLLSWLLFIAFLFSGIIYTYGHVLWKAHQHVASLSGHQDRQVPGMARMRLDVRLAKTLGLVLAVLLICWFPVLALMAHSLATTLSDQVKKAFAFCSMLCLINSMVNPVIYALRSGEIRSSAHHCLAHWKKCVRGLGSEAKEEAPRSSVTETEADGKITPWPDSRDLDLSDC
Cannabinoid receptor (Homo sapiens), sequence (P21554 whole entry, looked up): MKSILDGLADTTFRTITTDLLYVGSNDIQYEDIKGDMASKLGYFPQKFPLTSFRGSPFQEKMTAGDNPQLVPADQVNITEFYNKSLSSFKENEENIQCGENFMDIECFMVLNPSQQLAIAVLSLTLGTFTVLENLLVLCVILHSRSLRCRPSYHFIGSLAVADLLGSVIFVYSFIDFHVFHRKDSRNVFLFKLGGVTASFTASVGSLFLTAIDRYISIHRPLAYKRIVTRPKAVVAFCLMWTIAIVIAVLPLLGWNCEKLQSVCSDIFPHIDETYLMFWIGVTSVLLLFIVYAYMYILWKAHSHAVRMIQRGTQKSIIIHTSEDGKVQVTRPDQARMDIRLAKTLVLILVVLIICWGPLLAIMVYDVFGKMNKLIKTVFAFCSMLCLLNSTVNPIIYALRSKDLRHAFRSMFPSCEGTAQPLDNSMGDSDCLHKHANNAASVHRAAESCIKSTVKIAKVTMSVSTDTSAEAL
Cannabinoid receptor (Homo sapiens), sequence (P34972 whole entry, looked up): as the sequence (P34972 whole entry) above
T1 sequence (P21554 whole entry): as the sequence (P21554 whole entry, looked up) above

| Compound | Activity [1] | Activity [2] | Ki [3] | Ki [4] | Selectivity ratio [5] | Activity [6] | EC50 [7] | Emax [7] |
| --- | --- | --- | --- | --- | --- | --- | --- | --- |
| CCCCCCn1cc(C(=O)NCc2ccccc2)c(=O)c2ccccc21 | 37.4% | 54.6% |  |  |  |  |  |  |
| CCCCCn1cc(C(=O)Nc2ccc(-c3ccccc3)cc2)c(=O)c2ccccc21 | < 20% | < 20% |  |  |  |  |  |  |
| CCCCCn1cc(C(=O)N[C@H](C)c2ccccc2)c(=O)c2ccccc21 |  |  | 37.1 nM | 1150 nM | 31 | 124% | 16.8 nM | 129% |
| CCCCCn1cc(C(=O)NC2CCCc3ccccc32)c(=O)c2ccccc21 (racemic) | 79.7% | 96.5% | 60.2 nM | 1050 nM | 17 | 123% | 157 nM | 124% |
| CCCCCn1cc(C(=O)NC(C)c2cccc3ccccc23)c(=O)c2ccccc21 (racemic) | 35.5% | 98.9% | 174 nM |  |  | 117% |  |  |
| CCCCCn1cc(C(=O)NCCc2ccc3c(c2)OCO3)c(=O)c2ccccc21 | 43.6% | 88.7% | 426 nM |  |  | 136% |  |  |
| CCCCCn1cc(C(=O)Nc2ccc(OC)cc2)c(=O)c2ccccc21 | < 20% | 60.1% |  |  |  |  |  |  |
| CCCCCCC(C)(C)c1ccc([C@@H]2C[C@H](O)CC[C@H]2CCCO)c(O)c1 |  |  |  |  |  | 146% |  | 146% |
| CCCCCn1cc(C(=O)NC(C)c2ccccc2)c(=O)c2ccccc21 (racemic) | 68.3% | 101% | 70.8 nM |  |  | 130% |  |  |
| CCCCCCC(C)(C)c1cc(O)c2c(c1)OC(C)(C)[C@@H]1CC=C(CO)C[C@@H]21 |  |  |  |  |  | 135% |  | 135% |
| CCCCCn1cc(C(=O)Nc2ccc(C#N)cc2)c(=O)c2ccccc21 | 49.6% | 79.4% | 772 nM |  |  | 133% |  |  |
| CCCCCn1cc(C(=O)NC23CC4CC(CC(C4)C2)C3)c(=O)c2ccccc21 | 59% | 104% | 16.4 nM |  |  | 126% |  |  |
| CCCCCn1cc(C(=O)NC(C)c2ccc3ccccc3c2)c(=O)c2ccccc21 (racemic) | < 10% | 82.9% | > 1000 nM |  |  | 122% |  |  |
| CCCCCn1cc(C(=O)Nc2cccc3ccccc23)c(=O)c2ccccc21 | 65.9% | 90.6% | 371 nM | 4080 nM | 11 | 124% |  |  |
| CC12CC3CC(C)(C1)CC(NC(=O)c1cn(Cc4ccccc4)c4ccccc4c1=O)(C3)C2 | 32.5% | 86.3% | 664 nM |  |  | 121% |  |  |
| CCCCCCn1cc(C(=O)Nc2cccc3ccccc23)c(=O)c2ccccc21 | 53.3% | 80% | 844 nM |  |  | 124% |  |  |
| Cc1c(C(=O)c2cccc3ccccc23)c2cccc3c2n1[C@H](CN1CCOCC1)CO3 |  |  |  |  |  | 128% |  | 126% |
| CCCCCn1cc(C(=O)NC23CC4CC(C)(CC(C)(C4)C2)C3)c(=O)c2ccccc21 | 54.6% | 95.6% | 15.8 nM |  |  | 131% | 14.1 nM | 124% |
| CCCCn1cc(C(=O)Nc2ccc(OC)cc2)c(=O)c2ccccc21 | < 20% | 50.5% |  |  |  |  |  |  |

| Compound | Activity [1] | Activity [2] | Ki [3] | Ki [4] | Selectivity ratio [5] | Activity [6] | EC50 [7] | Emax [7] |
| --- | --- | --- | --- | --- | --- | --- | --- | --- |
| CCCCCn1cc(C(=O)NCCc2ccccc2)c(=O)c2ccccc21 | 64.8% | 98.2% | 201 nM |  |  | 136% |  |  |
| CCCCn1cc(C(=O)Nc2cccc3ccccc23)c(=O)c2ccccc21 | 45.3% | 85.4% | 455 nM |  |  | 132% |  |  |
| CCCCCn1cc(C(=O)N[C@@H](C)c2ccc3ccccc3c2)c(=O)c2ccccc21 |  |  | > 5000 nM |  |  |  |  |  |
| CCCCCn1cc(C(=O)Nc2ccc3ccccc3c2)c(=O)c2ccccc21 | < 10% | 63.9% |  |  |  |  |  |  |
| CCCCCn1cc(C(=O)NCc2ccc(OC)cc2)c(=O)c2ccccc21 | < 10% | 51.7% |  |  |  |  |  |  |
| Cc1ccc(Cn2nc(C(=O)NC3C4(C)CCC(C4)C3(C)C)cc2-c2ccc(Cl)c(C)c2)cc1 (stereo not given) |  |  |  |  |  | 21.6% |  | 21.6% |
| CCCCCn1cc(C(=O)NCCCc2ccccc2)c(=O)c2ccccc21 | 32.8% | 85.5% | > 1000 nM |  |  | 134% |  |  |
| CCCCCn1cc(C(=O)NCc2ccccc2)c(=O)c2ccccc21 | 50.5% | 66.7% | > 1000 nM |  |  | 129% |  |  |
| CCCCCn1cc(C(=O)N[C@H](C)c2ccc3ccccc3c2)c(=O)c2ccccc21 |  |  | 584 nM |  |  | 122% |  |  |
| CCCCCCn1cc(C(=O)Nc2ccc(OC)cc2)c(=O)c2ccccc21 | < 10% | 28.2% |  |  |  |  |  |  |
| CCCCn1cc(C(=O)NCc2ccccc2)c(=O)c2ccccc21 | 33.6% | 44.9% |  |  |  |  |  |  |
| CCCCCn1cc(C(=O)N[C@H](C)c2cccc3ccccc23)c(=O)c2ccccc21 |  |  | 125 nM |  |  | 119% |  |  |
| CCCCCn1cc(C(=O)Nc2ccc(Cl)c(Cl)c2)c(=O)c2ccccc21 | < 10% | 68.1% | > 1000 nM |  |  | 116% |  |  |
| CCCCCn1cc(C(=O)N2CCOCC2)c(=O)c2ccccc21 | < 10% | 36.5% |  |  |  |  |  |  |
| CCCCCn1cc(C(=O)N[C@@H](C)c2cccc3ccccc23)c(=O)c2ccccc21 |  |  | > 1000 nM |  |  |  |  |  |
| CCCC(C)(C)c1ccc2c(c1)OC(C)(C)[C@@H]1CC=C(C)C[C@@H]21 |  |  | 20.3 nM |  |  | 148% | 146 nM | 149% |
| CCCCCn1cc(C(=O)O)c(=O)c2ccccc21 | < 20% | < 15% |  |  |  |  |  |  |
| CCCCCn1cc(C(=O)N[C@@H](C)c2ccccc2)c(=O)c2ccccc21 |  |  | 784 nM |  |  |  |  |  |
| CCCCCn1cc(C(=O)NC2C3CC4CC(C3)CC2C4)c(=O)c2ccccc21 (stereo not given) | 37.8% | 104% | 13.4 nM | 1920 nM | 143 | 130% | 24.8 nM | 126% |
